≈ marks a conversion by molar mass, not a printed value.
Experiments:
Format in all cases: functional
[1] = tested on: Mycobacterium tuberculosis variant bovis; experiment: In vitro inhibitory activity against Mycobacterium tuberculosis (strain type-ATCC 27289) at pH 5.8.
Procedure, shortened: (§1)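 Middlebrook 7H10 agar plus 10% OADC at pH 5.8 in compartmented plates, with serial twofold dilutions from 200 to 3.12 µg/mL. Plates were prepared 24–48 h before use and stored at 4 °C. A drug-free compartment was included per isolate. Incubation was 37 °C for 4 weeks. MIC was the lowest level producing 99% (2 log) inhibition of growth.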

[2] = tested on: Mycobacterium tuberculosis variant bovis; experiment: In vitro inhibitory activity against Mycobacterium tuberculosis (strain type-ATCC 27289). at pH 6.6
Procedure, shortened: (§2)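 Twofold serial dilutions (200–3.12 µg/mL) in 7H10 agar with 10% OADC enrichment at pH 6.6, in compartmented plates. Plates were stored at 4 °C and used within 24–48 h. A no-drug compartment served as control for each isolate. Plates were incubated for 4 weeks at 37 °C. MIC was the lowest concentration giving 99% (2 log) growth inhibition.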

[3] = tested on: Mycobacterium tuberculosis variant bovis; experiment: In vitro activity against Mycobacterium. tuberculosis (strain type-ATCC 27289).at pH 5.8; procedure, shortened: as §1
[4] = tested on: Mycobacterium tuberculosis variant bovis; experiment: In vitro activity against Mycobacterium. tuberculosis (strain type-ATCC 27289).at pH 6.6; procedure, shortened: as §2
[5] = tested on: Mycobacterium tuberculosis variant bovis; experiment: In vitro activity against Mycobacterium. tuberculosis (strain type-ATCC 27289)at pH 6.6; procedure, shortened: as §2
[6] = tested on: Mycobacterium tuberculosis variant bovis; experiment: In vitro inhibitory activity against Mycobacterium. tuberculosis (strain type-ATCC 27289).at pH 5.8; procedure, shortened: as §1
[7] = tested on: Mycobacterium tuberculosis variant bovis; experiment: In vitro inhibitory activity against Mycobacterium. tuberculosis (strain type-ATCC 27289).at pH 6.6; procedure, shortened: as §2
[8] = tested on: Mycobacterium tuberculosis variant bovis; experiment: In vitro inhibitory activity against Mycobacterium tuberculosis (strain type-ATCC 27289). at pH 5.8; procedure, shortened: as §1
[9] = tested on: Mycobacterium tuberculosis variant bovis; experiment: In vitro activity against Mycobacterium. tuberculosis (strain type-ATCC 27289)at pH 5.8.; procedure, shortened: as §1
[10] = tested on: Mycobacterium tuberculosis variant bovis; experiment: In vitro activity against Mycobacterium. tuberculosis (strain type-ATCC 27289). at pH 6.6; procedure, shortened: as §2

SMILES: O=C(O)c1cnccn1 [PYRAZINOIC ACID]
- MIC [1]: 100 µg/mL (≈ 806 µM)
- MIC [2]: > 200 µg/mL

SMILES: O=C(OC(C(F)(F)F)C(F)(F)F)c1cnccn1
- MIC [3]: > 200 µg/mL

SMILES: CCCOC(=O)c1cnccn1
- MIC [3]: 6.25 µg/mL (≈ 37.6 µM)
- MIC [4]: 25 µg/mL (≈ 150 µM)

SMILES: O=C(Oc1c(F)c(F)c(F)c(F)c1F)c1cnccn1
- MIC [3]: 12.5 µg/mL (≈ 43.1 µM)
- MIC [5]: 100 µg/mL (≈ 345 µM)

SMILES: O=C(OCCBr)c1cnccn1
- MIC [4]: > 200 µg/mL

SMILES: NC(=O)c1cnccn1 [PYRAZINAMIDE]
- MIC [6]: > 200 µg/mL
- MIC [7]: > 200 µg/mL

SMILES: O=C(Oc1ccc(-c2ccccc2)cc1)c1cnccn1
- MIC [3]: 25 µg/mL (≈ 90.5 µM)
- MIC [4]: 100 µg/mL (≈ 362 µM)

SMILES: Cc1ccc(OC(=O)c2cnccn2)cc1
- MIC [3]: 6.25 µg/mL (≈ 29.2 µM)
- MIC [4]: 50 µg/mL (≈ 233 µM)

SMILES: CC(C)(C)c1ccc(OC(=O)c2cnccn2)cc1
- MIC [3]: 25 µg/mL (≈ 97.5 µM)
- MIC [4]: 200 µg/mL (≈ 780 µM)

SMILES: CN(C)CCOC(=O)c1cnccn1
- MIC [8]: 12.5 µg/mL (≈ 64 µM)
- MIC [2]: 200 µg/mL (≈ 1020 µM)

SMILES: O=C(OCCCl)c1cnccn1
- MIC [9]: 6.25 µg/mL (≈ 33.5 µM)

SMILES: O=C(OCC(F)(F)F)c1cnccn1
- MIC [10]: > 200 µg/mL
- MIC [3]: 25 µg/mL (≈ 121 µM)

SMILES: O=C(Oc1ccc([N+](=O)[O-])cc1)c1cnccn1
- MIC [3]: 3.12 µg/mL (≈ 12.7 µM)
- MIC [4]: 100 µg/mL (≈ 408 µM)

SMILES: C=CCOC(=O)c1cnccn1
- MIC [3]: < 3.12 µg/mL
- MIC [4]: 200 µg/mL (≈ 1220 µM)

— ChEMBL document CHEMBL1125418, “Antimycobacterial activity of a series of pyrazinoic acid esters” (1992)
